Measured values reported in PubChem BioAssay AID588736 (Vanderbilt Specialized Chemistry Center, 2011).
Activity calls are given as the source filed them.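 Rule for the calls: active = compound halving or more than doubling glutamate potency, or top glutamate response under 75% or over 125% of control; inactive = the rest.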

Molecular target: Metabotropic glutamate receptor 1 (Rattus norvegicus) (UniProt P23385)
Experiment: rat mGlu1 allosteric modulation, glutamate curve shift, profiling panel, selectivity assay for mGlu5 PAM project, calcium fluorescence, HEK293A cells (AID 588736)
Conditions: glutamate CRC shift, at 10 µM; for Emax: measured here: glutamate Emax with compound; for Emin: measured here: glutamate Emin with compound, stronger effect = higher value
How it was run: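 system = HEK293A cells expressing rat mGlu1 receptor | reagent = glutamate as agonist, 11-point concentration-response curve | dosing = test compound at a single 10 µM final, or vehicle | schedule = compound added at 1.5 s, glutamate curve at 142 s | technique = Fluo4-AM calcium fluorescence | read-out = fold shift, vehicle EC50 over compound EC50, four-parameter fit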

Chain of Metabotropic glutamate receptor 1 (Rattus norvegicus) (P23385 whole entry, looked up): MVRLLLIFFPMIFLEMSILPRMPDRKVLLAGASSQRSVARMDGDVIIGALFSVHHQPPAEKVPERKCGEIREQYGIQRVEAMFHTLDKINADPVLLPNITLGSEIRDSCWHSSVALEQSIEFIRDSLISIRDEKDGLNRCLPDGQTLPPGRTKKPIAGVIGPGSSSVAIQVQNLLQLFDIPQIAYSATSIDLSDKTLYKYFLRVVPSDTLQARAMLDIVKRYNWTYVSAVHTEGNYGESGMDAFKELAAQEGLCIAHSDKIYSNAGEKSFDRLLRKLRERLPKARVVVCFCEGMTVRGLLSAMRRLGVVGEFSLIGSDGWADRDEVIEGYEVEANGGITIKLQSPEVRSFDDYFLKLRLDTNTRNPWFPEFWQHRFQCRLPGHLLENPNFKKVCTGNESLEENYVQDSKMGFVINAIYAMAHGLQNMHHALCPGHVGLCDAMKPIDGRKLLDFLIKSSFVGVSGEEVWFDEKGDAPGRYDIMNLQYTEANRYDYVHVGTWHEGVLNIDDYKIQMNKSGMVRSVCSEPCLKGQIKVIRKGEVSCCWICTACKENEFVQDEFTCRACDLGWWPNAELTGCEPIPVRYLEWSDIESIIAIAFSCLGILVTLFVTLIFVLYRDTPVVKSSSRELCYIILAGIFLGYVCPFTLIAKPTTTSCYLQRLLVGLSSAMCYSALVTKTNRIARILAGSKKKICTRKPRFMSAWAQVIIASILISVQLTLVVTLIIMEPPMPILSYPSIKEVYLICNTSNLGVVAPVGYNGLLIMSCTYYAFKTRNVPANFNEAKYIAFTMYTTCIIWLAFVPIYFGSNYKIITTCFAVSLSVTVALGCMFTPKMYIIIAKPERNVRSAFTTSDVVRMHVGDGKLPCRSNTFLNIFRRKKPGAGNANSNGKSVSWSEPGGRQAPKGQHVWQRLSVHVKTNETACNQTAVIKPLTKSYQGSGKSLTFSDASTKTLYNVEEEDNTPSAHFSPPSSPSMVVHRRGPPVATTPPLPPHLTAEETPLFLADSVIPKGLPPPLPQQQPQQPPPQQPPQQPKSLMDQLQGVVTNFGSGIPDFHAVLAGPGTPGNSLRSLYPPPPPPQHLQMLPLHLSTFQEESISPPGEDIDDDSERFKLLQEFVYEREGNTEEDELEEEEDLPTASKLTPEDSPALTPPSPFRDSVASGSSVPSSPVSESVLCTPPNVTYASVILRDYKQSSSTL

| SMILES | fold shift | Emax | Emin |
| --- | --- | --- | --- |
| CC1(NC(=O)c2ccc(C#Cc3cccc(F)c3)cn2)COC1 | 0.93 (inactive) | 91% | 1% |
| C[C@@H](NC(=O)c1ccc(C#Cc2cccc(F)c2)cn1)C(C)(C)O | 1.43 (inactive) | 94% | 1% |
